Data set [1] deals with T1, Diacylglycerol O-acyltransferase 1 (Homo sapiens, UniProt O75907).
T1 sequence (O75907 whole entry): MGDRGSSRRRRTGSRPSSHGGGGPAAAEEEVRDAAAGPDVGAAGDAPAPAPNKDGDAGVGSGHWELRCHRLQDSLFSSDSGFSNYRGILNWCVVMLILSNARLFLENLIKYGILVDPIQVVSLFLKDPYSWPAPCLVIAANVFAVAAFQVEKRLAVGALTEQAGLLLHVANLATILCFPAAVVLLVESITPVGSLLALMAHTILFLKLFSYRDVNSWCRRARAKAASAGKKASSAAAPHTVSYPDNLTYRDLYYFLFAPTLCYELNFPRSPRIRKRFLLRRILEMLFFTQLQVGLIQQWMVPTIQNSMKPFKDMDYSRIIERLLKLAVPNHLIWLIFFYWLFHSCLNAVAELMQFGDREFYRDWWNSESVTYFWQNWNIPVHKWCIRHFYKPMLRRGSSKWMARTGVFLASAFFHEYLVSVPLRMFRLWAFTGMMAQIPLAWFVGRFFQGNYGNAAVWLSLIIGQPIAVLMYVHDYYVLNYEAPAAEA
As to the kind of experiment: Inhibition of recombinant human His6-tagged DGAT1 expressed in Sf9 insect cell membranes assessed as inhibition of triglyceride formation using diolein/oleyl-CoA as substrate after 30 mins by LC/MS/MS analysis.

A short description of data set [2]: Efflux ratio of permeability across basolateral to apical side over apical to basolateral side in human Caco2 cells. To be noted: Caco-2. It counts as ADME, cell-based. The essentials:
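Caco-2 monolayer permeability was measured in the A-B and B-A directions, and the efflux ratio was taken as B-A/A-B.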

Data set [3] concerns Salmonella typhimurium. As to the kind of experiment: Genotoxicity in histidine depleted Salmonella typhimurium TA100 assessed as increase in reverting mutations up to 1000 ug in presence of S9 metabolic activation by Ames test. It counts as toxicity. To be noted: salmonella enterica subsp. enterica serovar typhimurium.
Data set [4] is described as follows: Half life in Sprague-Dawley rat at 1 mg/kg, iv by LC/MS/MS analysis. The class given is ADME, organism-based. To be noted: in vivo. Summed up:
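Male Sprague-Dawley rats, 200-300 g, dosed iv (n = 2) or po (n = 3) as solutions in NMP/PG or PEG400/ETPGS vehicles. Blood was taken from a jugular vein catheter at 0.083 (iv only), 0.25, 0.5, 1, 2, 4, 6 and 8 h into EDTA tubes, and plasma was analysed by LC-MS/MS. Values are means ± SD.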

Data set [5] is described as follows: Drug metabolism in rat hepatocytes assessed as [3H]-3-(3,5-dimethyl-4-(6-(5-phenyl-1,3,4-oxadiazol-2-yl)-1H-benzo[d]imidazol-2-yl)phenyl)-2,2-dimethylpropanoic acid formation at 12.5 uM after 18 hrs. The class given is ADME, cell-based, Hepatocyte. Summed up:
(§1)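 [3H]-labelled compound (12.5 µM) was incubated for 18 h with rat, dog, monkey or human hepatocytes, and metabolites were profiled.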

Data set [6] is described as follows: Drug metabolism in human hepatocytes assessed as [3H]-3-(3,5-dimethyl-4-(6-(5-phenyl-1,3,4-oxadiazol-2-yl)-1H-benzo[d]imidazol-2-yl)phenyl)-2,2-dimethylpropanoic acid formation at 12.5 uM after 18 hrs. It counts as ADME, cell-based, Hepatocyte. Summed up: as §1
The target in data set [7] is T2, Diacylglycerol O-acyltransferase 2 (Homo sapiens, UniProt Q96PD7).
T2 sequence (Q96PD7 whole entry): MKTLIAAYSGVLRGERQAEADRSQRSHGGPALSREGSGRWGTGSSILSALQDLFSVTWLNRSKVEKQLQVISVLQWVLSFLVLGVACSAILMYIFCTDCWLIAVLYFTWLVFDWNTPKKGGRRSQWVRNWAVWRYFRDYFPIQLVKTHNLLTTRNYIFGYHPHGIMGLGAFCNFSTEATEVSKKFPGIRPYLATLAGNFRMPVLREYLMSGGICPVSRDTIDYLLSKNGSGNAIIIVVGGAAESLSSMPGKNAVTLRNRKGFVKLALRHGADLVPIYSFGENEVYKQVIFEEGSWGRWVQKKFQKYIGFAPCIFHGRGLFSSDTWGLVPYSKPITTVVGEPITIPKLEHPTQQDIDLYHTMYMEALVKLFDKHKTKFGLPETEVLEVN
The data set is described as follows: Inhibition of DGAT2 (unknown origin).

Structures are written as SMILES.

With `COc1ccc(-c2nnc(-c3ccc4nc(-c5c(C)cc(CC(C)(C)C(=O)O)cc5C)[nH]c4c3)o2)cc1`, the IC50 in data set [1] was 17 nM; in data set [7], above 10000 nM. Further, the efflux ratio in data set [2] is 2.4. Moreover, in data set [3], the Activity entry is listed as “Non-Toxic”. This compound showed a half-life in data set [4] of 1.9 h. For the same compound, the Drug metabolism entry in data set [5] and in data set [6] was “Metabolite_Detected” throughout.

The record behind these values is ChEMBL document CHEMBL4014326, “Discovery of an Orally Bioavailable Benzimidazole Diacylglycerol Acyltransferase 1 (DGAT1) Inhibitor That Suppresses Body Weight Gain in Diet-Induced Obese Dogs and Postprandial Triglycerides in Humans” (J Med Chem, 2017).
